ChEMBL document CHEMBL2311453, “Tetrahydropyrroloquinolinone type dual inhibitors of aromatase/aldosterone synthase as a novel strategy for breast cancer patients with elevated cardiovascular risks” (J Med Chem, 2013)

Assays:
V79MZh = assay: Selectivity factor, ratio of IC50 for human CYP11B1 to IC50 for human CYP11B2 expressed in hamster V79MZh cells; assay type: cell-based
How it was run: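 SF calculated as IC50(CYP11B1)/IC50(CYP11B2). Both IC50s come from V79MZh hamster fibroblasts expressing the human enzyme, with [1,2-³H]-11-deoxycorticosterone at 100 nM as substrate.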

[1] = target: T1, Cytochrome P450 11B2, mitochondrial (Homo sapiens, UniProt P19099); assay: Inhibition of human CYP11B2 expressed in hamster V79MZh cells using [1,2-3H]-11-deoxy-corticosterone as substrate; assay type: cell-based
T1 sequence (P19099 whole entry): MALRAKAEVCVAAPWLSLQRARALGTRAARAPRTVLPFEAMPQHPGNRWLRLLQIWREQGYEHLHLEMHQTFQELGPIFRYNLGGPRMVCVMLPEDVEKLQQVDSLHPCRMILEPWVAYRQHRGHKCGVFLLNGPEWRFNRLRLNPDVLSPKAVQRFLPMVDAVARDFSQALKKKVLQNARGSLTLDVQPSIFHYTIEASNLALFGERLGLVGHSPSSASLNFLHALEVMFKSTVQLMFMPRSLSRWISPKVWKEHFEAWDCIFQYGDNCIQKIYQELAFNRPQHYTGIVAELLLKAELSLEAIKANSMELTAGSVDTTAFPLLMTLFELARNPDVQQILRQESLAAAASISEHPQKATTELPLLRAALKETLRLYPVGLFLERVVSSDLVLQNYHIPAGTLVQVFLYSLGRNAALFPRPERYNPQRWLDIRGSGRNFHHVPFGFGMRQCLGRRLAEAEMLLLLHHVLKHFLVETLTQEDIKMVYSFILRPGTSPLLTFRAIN
How it was run: (§1)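 V79MZh hamster fibroblasts stably expressing human CYP11B1 or CYP11B2, incubated with [1,2-³H]-11-deoxycorticosterone (100 nM) and inhibitor at varying concentrations. IC50 taken as mean of at least three experiments (relative SD under 25%).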

CYP17 = target: T2, CYP17 (Homo sapiens, UniProt P05093); assay: Inhibition of human CYP17 expressed in Escherichia coli using progesterone as substrate at 2 uM; conditions: probe progesterone
T2 sequence (P05093 whole entry): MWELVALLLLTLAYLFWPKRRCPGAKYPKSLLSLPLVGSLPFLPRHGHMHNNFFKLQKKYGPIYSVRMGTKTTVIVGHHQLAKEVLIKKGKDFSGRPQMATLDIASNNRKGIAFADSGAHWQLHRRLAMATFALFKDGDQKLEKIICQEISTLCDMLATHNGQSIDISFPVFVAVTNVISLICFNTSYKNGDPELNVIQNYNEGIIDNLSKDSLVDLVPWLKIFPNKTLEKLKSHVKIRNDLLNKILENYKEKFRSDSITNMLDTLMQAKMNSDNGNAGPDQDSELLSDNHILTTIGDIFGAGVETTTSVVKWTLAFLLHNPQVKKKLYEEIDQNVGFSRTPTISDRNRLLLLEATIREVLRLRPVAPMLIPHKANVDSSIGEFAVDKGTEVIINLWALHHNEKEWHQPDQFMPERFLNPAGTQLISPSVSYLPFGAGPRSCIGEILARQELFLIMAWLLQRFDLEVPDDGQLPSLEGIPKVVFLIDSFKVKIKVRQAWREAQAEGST
How it was run: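 Enzyme source was the 90000g sediment of E. coli coexpressing human CYP17 and cytochrome P450 reductase. Progesterone substrate at 25 μM, NADPH cofactor, inhibitor at 2 μM. Percent inhibition is the mean of at least two experiments (SD under 10%).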

[2] = target: T3, Cytochrome P450 11B1, mitochondrial (Homo sapiens, UniProt P15538); assay: Inhibition of human CYP11B1 expressed in hamster V79MZh cells using [1,2-3H]-11-deoxy-corticosterone as substrate; assay type: cell-based; how it was run: as §1
T3 sequence (P15538 whole entry): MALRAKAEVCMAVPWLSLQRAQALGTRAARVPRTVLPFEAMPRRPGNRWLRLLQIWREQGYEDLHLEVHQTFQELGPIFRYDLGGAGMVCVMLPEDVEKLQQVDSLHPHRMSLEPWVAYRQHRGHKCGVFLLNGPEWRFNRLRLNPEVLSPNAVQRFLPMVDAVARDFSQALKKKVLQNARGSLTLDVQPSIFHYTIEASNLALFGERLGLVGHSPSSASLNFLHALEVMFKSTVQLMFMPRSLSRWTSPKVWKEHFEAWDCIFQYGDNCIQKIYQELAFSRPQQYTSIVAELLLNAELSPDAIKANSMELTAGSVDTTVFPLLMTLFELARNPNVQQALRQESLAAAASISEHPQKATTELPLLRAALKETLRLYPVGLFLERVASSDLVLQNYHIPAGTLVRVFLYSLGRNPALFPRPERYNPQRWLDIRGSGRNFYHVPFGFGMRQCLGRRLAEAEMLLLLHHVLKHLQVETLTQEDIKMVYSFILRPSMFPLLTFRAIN

Aromatase = target: T4, Aromatase (Homo sapiens, UniProt P11511); assay: Inhibition of human CYP19 using [1beta-3H]androstenedione as substrate by 3H2O method
T4 sequence (P11511 whole entry): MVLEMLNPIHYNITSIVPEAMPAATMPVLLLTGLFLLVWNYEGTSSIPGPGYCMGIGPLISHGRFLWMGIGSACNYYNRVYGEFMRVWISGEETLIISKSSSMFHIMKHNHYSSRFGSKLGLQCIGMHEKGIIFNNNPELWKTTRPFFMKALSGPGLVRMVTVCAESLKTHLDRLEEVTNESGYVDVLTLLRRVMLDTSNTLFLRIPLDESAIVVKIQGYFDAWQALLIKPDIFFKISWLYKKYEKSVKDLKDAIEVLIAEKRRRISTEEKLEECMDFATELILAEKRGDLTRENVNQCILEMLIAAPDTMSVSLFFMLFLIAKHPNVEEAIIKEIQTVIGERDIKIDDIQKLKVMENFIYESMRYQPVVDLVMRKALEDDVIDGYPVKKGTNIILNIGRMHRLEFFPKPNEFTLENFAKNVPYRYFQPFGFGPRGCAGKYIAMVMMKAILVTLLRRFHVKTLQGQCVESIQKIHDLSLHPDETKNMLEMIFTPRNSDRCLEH

CYP19 (aromatase) = target: T5, CYP19 (aromatase) (Homo sapiens, UniProt P11511); assay: Inhibition of human CYP19 using [1beta-3H]androstenedione as substrate at 500 nM by 3H2O method; conditions: probe [1beta-3H]androstenedione
T5 sequence (P11511 whole entry): T4 sequence (P11511 whole entry)
How it was run: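 Human placental microsomes as CYP19 source. [1β-³H]androstenedione substrate at 500 nM, activity read by ³H₂O release. IC50 is the mean of at least three experiments (relative SD under 25%).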

SMILES | IC50 [1] [nM] | inhibition at 2 µM (CYP17) [%] | IC50 [2] [nM] | IC50 (Aromatase) [nM] | inhibition at 500 nM (CYP19 (aromatase)) [%] | Ratio IC50 (V79MZh)
N#Cc1ccc(C2CCCc3cncn32)cc1 (centres undefined) [FADROZOLE] | – | < 3 | – | – | – | –
O=C1CCc2cc(C(c3ccccc3)c3cccnc3)cc3c2N1CC3 (centres undefined) | 132 | – | 68 | 2130 | – | 0.5
COc1ccc(C(c2ccncc2)c2cc3c4c(c2)CCN4C(=O)CC3)cc1 (single isomer, unassigned; (-)) [listing 1 of 2 here] | – | – | – | – | – | 6.9
O=C1CCc2cc(C(c3ccncc3)c3cc(C(F)(F)F)cc(C(F)(F)F)c3)cc3c2N1CC3 (centres undefined) | 1580 | – | > 5000 | 246 | – | > 3
CC(c1ccncc1)c1cc2c3c(c1)CCN3C(=O)CC2 (centres undefined) | 74 | – | 140 | 1500 | – | 1.9
COc1ccc(C(c2ccncc2)c2cc3c4c(c2)CCN4C(=O)CC3)cc1 (single isomer, unassigned; (+)) [listing 1 of 2 here] | – | – | – | – | – | 37
COc1ccc(C(c2ccncc2)c2cc3c4c(c2)CCN4C(=O)CC3)cc1 (stereo in doubt; 3k) [listing 1 of 2 here] | 52 | 53 | 810 | 124 | – | –
Cc1cccc(C(c2cccnc2)c2cc3c4c(c2)CCN4C(=O)CC3)c1 (centres undefined) | > 5000 | – | 1220 | > 5000 | – | < 0.2
COc1ccc(C(c2ccncc2)c2cc3c4c(c2)CCN4C(=O)CC3)cc1 (single isomer, unassigned; (-)) [listing 2 of 2 here] | 74 | – | 511 | 92 | – | –
O=C1CCc2cc(C(c3cccnc3)c3cccc(Cl)c3)cc3c2N1CC3 (centres undefined) | > 5000 | – | 36 | 1350 | – | < 0.1
O=C1CCc2cc(C(c3ccncc3)c3ccc(Cl)cc3)cc3c2N1CC3 (centres undefined) | 32 | 60 | 92 | 55 | – | 2.9
O=C1CCc2cc(Cc3ccncc3)cc3c2N1CC3 | 204 | 8 | 224 | 2130 | – | 1.1
COc1ccc(C(c2ccncc2)c2cc3c4c(c2)CCN4C(=O)CC3)cc1 (stereo in doubt; 3k) [listing 2 of 2 here] | – | – | – | – | – | 16
O=C1CCc2cc(-c3cccnc3)cc3c2N1CC3 | 1.1 | – | 715 | – | 18 | 650
O=C1CCc2cc(C(O)c3cccnc3)cc3c2N1CC3 (centres undefined) | > 5000 | – | 750 | > 5000 | – | < 0.1
C=C(c1cccnc1)c1cc2c3c(c1)CCN3C(=O)CC2 | 468 | < 3 | 41 | > 5000 | – | 0.1
COc1cccc(C(c2ccncc2)c2cc3c4c(c2)CCN4C(=O)CC3)c1 (centres undefined) | 139 | 50 | 2540 | 59 | – | 18
C=C(c1ccncc1)c1cc2c3c(c1)CCN3C(=O)CC2 | 96 | 17 | 1230 | 565 | – | 13
O=C1CCc2cc(C(c3ccc(F)cc3)c3cccnc3)cc3c2N1CC3 (centres undefined) | 587 | – | 78 | 140 | – | 0.1
COc1ccc(C(c2ccncc2)c2cc3c4c(c2)CCN4C(=O)CC3)cc1 (single isomer, unassigned; (+)) [listing 2 of 2 here] | 46 | – | 1690 | 273 | – | –
O=C1CCc2cc(C(c3ccncc3)c3ccc(F)cc3)cc3c2N1CC3 (centres undefined) | 56 | 55 | 88 | 116 | – | 1.6
CC(C)C(c1ccncc1)c1cc2c3c(c1)CCN3C(=O)CC2 (centres undefined) | 750 | – | 1420 | 889 | – | 1.9

Continued, in another order:

IC50 [1] [nM] | inhibition at 2 µM (CYP17) [%] | IC50 [2] [nM] | IC50 (Aromatase) [nM] | inhibition at 500 nM (CYP19 (aromatase)) [%] | SMILES | Ratio IC50 (V79MZh)
74 | < 3 | 16 | 3340 | – | O=C1CCc2cc(Cc3cccnc3)cc3c2N1CC3 | 0.2
128 | 33 | 276 | 81 | – | COc1ccccc1C(c1ccncc1)c1cc2c3c(c1)CCN3C(=O)CC2 (centres undefined) | 2.2
85 | 43 | 745 | 105 | – | O=C1CCc2cc(C(O)(c3ccccc3)c3ccncc3)cc3c2N1CC3 (centres undefined) | 8.8
51 | 58 | 646 | 19 | – | O=C1CCc2cc(C(c3ccncc3)c3cccc(Cl)c3)cc3c2N1CC3 (centres undefined) | 13
390 | – | 5400 | 880 | – | O=C1CCc2cc(C(c3ccccc3)c3ccncc3)cc3c2N1CC3 (centres undefined) | 14
88 | – | 532 | 74 | – | O=C1CCc2cc(C(c3ccncc3)c3cccc(F)c3)cc3c2N1CC3 (centres undefined) | 6
1420 | 7 | 2620 | – | – | N#Cc1ccc(C(c2ccc(C#N)cc2)n2cncn2)cc1 [LETROZOLE] | –
1290 | – | > 5000 | 74 | – | O=C1CCc2cc(C(c3ccncc3)C3CCCCC3)cc3c2N1CC3 (centres undefined) | > 4
> 5000 | – | 2270 | 3660 | – | COc1ccccc1C(c1cccnc1)c1cc2c3c(c1)CCN3C(=O)CC2 (centres undefined) | < 0.3
37 | < 3 | 4 | > 5000 | – | CC(c1cccnc1)c1cc2c3c(c1)CCN3C(=O)CC2 (centres undefined) | 0.1
563 | < 3 | 347 | > 5000 | – | O=C1CCc2cc(C(O)c3ccncc3)cc3c2N1CC3 (centres undefined) | 0.6
41 | 46 | 1340 | 32 | – | Cc1cccc(C(c2ccncc2)c2cc3c4c(c2)CCN4C(=O)CC3)c1 (centres undefined) | 33
